What is called IC50 is the concentration needed to halve the response being measured.

Molecules are shown by their SMILES. Where “and” joins values, the source holds several entries; their conditions need not be identical. Equal entries are not always repeated.

The results in this text go back to ChEMBL document CHEMBL1146638, “Chemical basis for the biological activity of imexon and related cyanoaziridines” (J Med Chem, 2004).

Assay [1] relates to L1210. Description: Cytotoxicity against multidrug resistant (MDR) L1210 murine leukemia cells by MTT assay. In kind it is functional, cell-based, Mus musculus. In outline:
(§1)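 Murine L1210 leukemia cells, drug-sensitive and multidrug-resistant (MDR) sublines, tested in culture. Viability read by MTT assay. Values reported as IC50 in µM.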

For assay [2], the system named is L1210. Description: Cytotoxicity against sensitive L1210 murine leukemia cells by MTT assay. In kind it is functional, cell-based, Mus musculus. The method, boiled down:
as §1
A general note: Tetrazolium assays rely on reduction of a dye to a coloured formazan, in cell work by metabolically active cells.

The subject of the next assay is RPMI-8226. The assay can be described thus: Cytotoxicity against sensitive human myeloma 8226/S cells by MTT assay.

With `CNC(=O)N1CC1C#N` (stereo not drawn), the IC50 was found to be 36.7 µM with L1210 [1] (Mus musculus, L1210); 25.1 µM in the assay on L1210 [2] (Mus musculus, L1210); 15.5 µM in the assay with RPMI-8226.

As to `C[N+](C)(C)C(CSCC(C#N)NC(=O)Nc1ccccc1)C(=O)[O-]` (stereo not drawn), the IC50 in the assay with L1210 [1] (Mus musculus, L1210) was more than 500 µM; with L1210 [2] (Mus musculus, L1210), 73.9 µM; in the assay with RPMI-8226, 44.9 µM.

As to `O=C(Nc1ccccc1)N1CC1`, the IC50 with L1210 [1] (l1210) was 5.8 µM and 28.4 µM.

With `CC(=O)NC(CSCC1NC(=O)NC1=O)C(=O)O` (stereo not drawn), the IC50 in the assay on L1210 [1] (Mus musculus, L1210) came to 116 µM; with L1210 [2] (Mus musculus, L1210), 73.7 µM; with RPMI-8226 it was 56.3 µM.

Take `N#CC1CN1C(N)=O` (stereo not drawn): the IC50 with L1210 [1] (Mus musculus, L1210) was more than 500 µM; with L1210 [2] (Mus musculus, L1210), more than 500 µM; in the assay on RPMI-8226, more than 500 µM.

`O=C(O)C1CSC(C2CN2)=N1` (stereo not drawn): the IC50 in the assay with L1210 [1] (Mus musculus, L1210) is more than 500 µM; with L1210 [2] (Mus musculus, L1210), more than 500 µM.

Turning to `CNC(=O)N1CC1C1=NC(C(=O)O)CS1` (stereo not drawn), the IC50 with L1210 [1] (Mus musculus, L1210) was more than 500 µM; in the assay with L1210 [2] (Mus musculus, L1210) it was more than 500 µM.

With `N#CC1CN1` (stereo not drawn), the IC50 is more than 500 µM with L1210 [1] (Mus musculus, L1210) and more than 500 µM with L1210 [2] (Mus musculus, L1210).

In the case of `N#CC1CN1C(=O)Nc1ccccc1` (stereo not drawn), the values for the concentration for half-maximal inhibition (IC50) in the assay with L1210 [1] (l1210) and in the assay on L1210 [2] (l1210) were 41.2 µM and 38.4 µM, respectively.

On to `NC(=O)N1CC1C1=NC(C(=O)O)CS1` (stereo not drawn), for which the IC50 in the assay with L1210 [1] (Mus musculus, L1210) is more than 500 µM; in the assay on L1210 [2] (Mus musculus, L1210) it was more than 500 µM.
